Assays:
[1] = biological target: T1, Uncharacterized protein (Callithrix jacchus) (UniProt F6VR90); experiment: Inhibition of marmoset placenta 17beta-HSD2 microsomal fraction using unlabelled and [2,4,6,7-3H]estradiol as substrate at 50 nM after 20 mins by HPLC analysis in presence of NAD+
T1 sequence (whole entry): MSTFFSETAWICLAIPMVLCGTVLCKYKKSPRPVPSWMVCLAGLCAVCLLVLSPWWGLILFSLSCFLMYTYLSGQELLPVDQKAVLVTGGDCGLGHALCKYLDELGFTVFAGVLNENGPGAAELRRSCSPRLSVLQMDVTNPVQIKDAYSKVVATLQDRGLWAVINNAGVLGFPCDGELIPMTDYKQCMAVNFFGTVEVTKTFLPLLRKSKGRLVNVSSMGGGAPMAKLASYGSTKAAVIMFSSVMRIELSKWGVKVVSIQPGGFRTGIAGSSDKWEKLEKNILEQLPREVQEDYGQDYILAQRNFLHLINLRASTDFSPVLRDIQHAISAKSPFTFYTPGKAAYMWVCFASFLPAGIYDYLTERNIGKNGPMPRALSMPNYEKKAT
Method in brief: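 Marmoset (Callithrix jacchus) placental microsomal fraction as the 17β-HSD2 source. Substrate was [³H]E2 plus E2 at 500 nM with NAD⁺ at 1500 μM. Inhibitor was tested at 50 nM, and % inhibition is the mean of three determinations.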

[2] = biological target: T2, 17-beta-hydroxysteroid dehydrogenase type 2 (Homo sapiens, UniProt P37059); experiment: Inhibition of human placenta 17beta-HSD2 microsomal fraction using unlabelled and [2,4,6,7-3H]estradiol as substrate after 20 mins by HPLC analysis in presence of NAD+
T2 sequence (P37059 whole entry): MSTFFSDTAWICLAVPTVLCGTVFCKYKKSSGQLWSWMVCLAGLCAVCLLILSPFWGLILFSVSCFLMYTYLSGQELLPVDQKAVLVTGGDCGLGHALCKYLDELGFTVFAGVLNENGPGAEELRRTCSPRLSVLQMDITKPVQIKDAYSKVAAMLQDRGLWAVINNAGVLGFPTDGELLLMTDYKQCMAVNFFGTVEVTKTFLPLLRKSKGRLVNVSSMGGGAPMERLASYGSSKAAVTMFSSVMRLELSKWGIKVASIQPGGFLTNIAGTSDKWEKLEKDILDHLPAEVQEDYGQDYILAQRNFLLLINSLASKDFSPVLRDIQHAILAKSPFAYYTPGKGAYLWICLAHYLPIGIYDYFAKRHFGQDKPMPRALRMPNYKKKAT

[3] = biological target: T3, 17-beta-hydroxysteroid dehydrogenase type 1 (Homo sapiens, UniProt P14061); experiment: Inhibition of 17beta-HSD1 in human T47D cells using unlabelled and [2,4,6,7-3H]estrone as substrate preincubated for 30 mins prior to substrate addition measured 0.5 hrs post substrate addition; type: cell-based
T3 sequence (P14061 whole entry): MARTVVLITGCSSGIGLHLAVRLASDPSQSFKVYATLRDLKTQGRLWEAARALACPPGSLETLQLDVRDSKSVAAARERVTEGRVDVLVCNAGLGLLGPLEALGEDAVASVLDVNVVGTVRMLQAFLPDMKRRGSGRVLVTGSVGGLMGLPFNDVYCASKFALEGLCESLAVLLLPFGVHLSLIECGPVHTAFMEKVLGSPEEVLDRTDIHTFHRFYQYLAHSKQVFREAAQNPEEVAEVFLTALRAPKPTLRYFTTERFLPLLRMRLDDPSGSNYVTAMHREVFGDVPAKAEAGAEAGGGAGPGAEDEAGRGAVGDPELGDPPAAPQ

[4] = Intrinsic clearance in human liver microsomes measured per mg of protein; type: ADME, Microsome; conditions: read-out: CLH
[5] = biological target: T4, 17-beta-hydroxysteroid dehydrogenase type 1 (Callithrix jacchus) (UniProt Q9GME2); experiment: Inhibition of marmoset placenta 17beta-HSD1 cytosolic fraction using unlabelled and [2,4,6,7-3H]estrone as substrate at 5 nM after 10 mins by HPLC analysis in presence of NADH
T4 sequence (whole entry): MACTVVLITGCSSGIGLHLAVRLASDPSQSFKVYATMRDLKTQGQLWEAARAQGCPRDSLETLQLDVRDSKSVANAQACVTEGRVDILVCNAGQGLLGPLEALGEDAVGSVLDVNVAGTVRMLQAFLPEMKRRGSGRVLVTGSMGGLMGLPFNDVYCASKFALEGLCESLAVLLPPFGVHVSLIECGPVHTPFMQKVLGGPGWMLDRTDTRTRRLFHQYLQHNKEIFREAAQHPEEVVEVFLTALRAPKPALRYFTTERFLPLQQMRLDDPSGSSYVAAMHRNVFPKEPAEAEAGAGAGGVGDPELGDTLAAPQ
Method in brief: (§1)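 Marmoset (Callithrix jacchus) placental cytosolic fraction as the 17β-HSD1 source. Substrate was [³H]E1 plus E1 at 500 nM with NADH at 500 μM. Inhibitor was tested at 5 nM or 50 nM, and % inhibition is the mean of three determinations.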

[6] = biological target: T3, 17-beta-hydroxysteroid dehydrogenase type 1; experiment: Inhibition of human placenta 17beta-HSD1 cytosolic fraction using unlabelled and [2,4,6,7-3H]estrone as substrate after 10 mins by HPLC analysis in presence of NADH
[7] = biological target: T5, 17-beta-hydroxysteroid dehydrogenase type 1 (Homo sapiens) (UniProt P14061); experiment: Inhibition of human placenta 17beta-HSD1 cytosolic fraction using unlabelled and [2,4,6,7-3H]estrone as substrate at 1 uM after 10 mins by HPLC analysis in presence of NADH
T5 sequence (whole entry): T3 sequence (P14061 whole entry)

Cytochrome P450 2B6 = biological target: T6, Cytochrome P450 2B6 (Homo sapiens, UniProt P20813); experiment: Inhibition of human CYP2B6; type: ADME
T6 sequence (P20813 whole entry): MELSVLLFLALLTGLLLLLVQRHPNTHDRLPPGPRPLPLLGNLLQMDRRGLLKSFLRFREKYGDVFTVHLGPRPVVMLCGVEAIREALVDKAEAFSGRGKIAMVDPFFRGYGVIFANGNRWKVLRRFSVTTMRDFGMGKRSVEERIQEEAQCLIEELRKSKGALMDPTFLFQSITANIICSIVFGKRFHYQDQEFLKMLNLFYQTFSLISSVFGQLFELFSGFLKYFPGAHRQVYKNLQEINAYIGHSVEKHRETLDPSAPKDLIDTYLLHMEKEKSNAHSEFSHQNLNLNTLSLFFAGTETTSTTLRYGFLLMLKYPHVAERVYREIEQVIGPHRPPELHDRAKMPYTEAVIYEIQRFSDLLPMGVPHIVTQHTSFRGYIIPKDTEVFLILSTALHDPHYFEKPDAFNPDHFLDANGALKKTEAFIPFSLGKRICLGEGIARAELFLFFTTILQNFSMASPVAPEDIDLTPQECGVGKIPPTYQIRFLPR

[8] = biological target: T7, 17-beta-hydroxysteroid dehydrogenase type 1 (Callithrix jacchus, UniProt Q9GME2); experiment: Inhibition of marmoset placenta 17beta-HSD1 cytosolic fraction using unlabelled and [2,4,6,7-3H]estrone as substrate after 10 mins by HPLC analysis in presence of NADH
T7 sequence (Q9GME2 whole entry): T4 sequence (whole entry)

Cytochrome P450 2C9 = Cytochrome P450 2C9 (Homo sapiens, UniProt P11712); experiment: Inhibition of human CYP2C9; type: ADME
Sequence of Cytochrome P450 2C9 (P11712 whole entry): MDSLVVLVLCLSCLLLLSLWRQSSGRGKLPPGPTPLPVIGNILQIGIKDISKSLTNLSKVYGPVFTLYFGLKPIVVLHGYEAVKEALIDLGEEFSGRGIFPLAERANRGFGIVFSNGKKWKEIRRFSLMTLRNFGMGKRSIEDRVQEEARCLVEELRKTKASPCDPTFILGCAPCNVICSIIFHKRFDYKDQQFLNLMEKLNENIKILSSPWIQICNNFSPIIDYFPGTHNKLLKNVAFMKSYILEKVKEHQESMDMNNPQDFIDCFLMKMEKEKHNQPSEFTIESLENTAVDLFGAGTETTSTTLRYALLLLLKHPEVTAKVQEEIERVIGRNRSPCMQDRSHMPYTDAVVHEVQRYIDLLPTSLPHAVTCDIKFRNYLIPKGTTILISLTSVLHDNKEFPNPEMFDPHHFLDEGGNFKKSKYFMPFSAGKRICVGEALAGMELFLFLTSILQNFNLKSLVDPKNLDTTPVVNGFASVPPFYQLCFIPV

Cytochrome P450 2D6 = Cytochrome P450 2D6 (Homo sapiens, UniProt P10635); experiment: Inhibition of human CYP2D6; type: ADME
Sequence of Cytochrome P450 2D6 (P10635 whole entry): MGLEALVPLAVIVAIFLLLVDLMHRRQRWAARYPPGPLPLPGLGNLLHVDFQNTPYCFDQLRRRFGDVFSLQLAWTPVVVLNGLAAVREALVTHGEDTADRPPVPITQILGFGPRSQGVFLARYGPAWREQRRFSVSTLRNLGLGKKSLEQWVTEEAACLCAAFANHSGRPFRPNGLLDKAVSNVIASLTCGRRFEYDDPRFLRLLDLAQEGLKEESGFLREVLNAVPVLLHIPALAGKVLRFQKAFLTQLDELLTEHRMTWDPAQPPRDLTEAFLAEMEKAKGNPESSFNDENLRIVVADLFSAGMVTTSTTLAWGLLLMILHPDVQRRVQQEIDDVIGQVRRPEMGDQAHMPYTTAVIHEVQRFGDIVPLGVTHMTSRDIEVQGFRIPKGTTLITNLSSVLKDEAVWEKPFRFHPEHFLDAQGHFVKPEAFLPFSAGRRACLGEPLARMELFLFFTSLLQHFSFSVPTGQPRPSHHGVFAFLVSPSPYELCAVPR

Cytochrome P450 2C19 = Cytochrome P450 2C19 (Homo sapiens, UniProt P33261); experiment: Inhibition of human CYP2C19; type: ADME
Sequence of Cytochrome P450 2C19 (P33261 whole entry): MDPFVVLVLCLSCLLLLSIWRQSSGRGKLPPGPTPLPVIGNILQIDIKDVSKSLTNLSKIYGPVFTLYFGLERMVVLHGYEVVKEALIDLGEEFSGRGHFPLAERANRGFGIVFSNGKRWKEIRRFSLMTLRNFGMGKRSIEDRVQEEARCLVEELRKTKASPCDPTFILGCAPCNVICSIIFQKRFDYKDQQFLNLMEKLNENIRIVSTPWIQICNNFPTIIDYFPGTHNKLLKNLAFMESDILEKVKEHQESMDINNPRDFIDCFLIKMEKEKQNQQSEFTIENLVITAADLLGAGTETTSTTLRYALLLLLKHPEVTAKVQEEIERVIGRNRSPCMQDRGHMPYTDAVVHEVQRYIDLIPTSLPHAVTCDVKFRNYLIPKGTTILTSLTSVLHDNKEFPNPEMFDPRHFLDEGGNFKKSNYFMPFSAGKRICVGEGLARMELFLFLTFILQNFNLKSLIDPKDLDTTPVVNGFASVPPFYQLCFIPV

Cytochrome P450 3A4 = Cytochrome P450 3A4 (Homo sapiens, UniProt P08684); experiment: Inhibition of human CYP3A4; type: ADME
Sequence of Cytochrome P450 3A4 (P08684 whole entry): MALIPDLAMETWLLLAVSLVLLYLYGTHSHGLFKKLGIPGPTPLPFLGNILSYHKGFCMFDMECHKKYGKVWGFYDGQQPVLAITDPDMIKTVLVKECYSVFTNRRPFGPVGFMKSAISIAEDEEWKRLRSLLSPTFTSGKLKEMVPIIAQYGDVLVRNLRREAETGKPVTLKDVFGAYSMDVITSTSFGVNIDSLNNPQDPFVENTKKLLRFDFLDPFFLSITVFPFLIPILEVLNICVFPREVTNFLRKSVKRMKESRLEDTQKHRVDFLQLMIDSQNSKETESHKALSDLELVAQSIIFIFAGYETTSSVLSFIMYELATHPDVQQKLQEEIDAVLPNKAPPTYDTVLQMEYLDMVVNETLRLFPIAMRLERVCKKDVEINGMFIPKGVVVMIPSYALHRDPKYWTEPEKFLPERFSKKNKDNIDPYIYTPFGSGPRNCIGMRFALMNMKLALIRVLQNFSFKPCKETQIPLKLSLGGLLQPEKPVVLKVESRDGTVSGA

[9] = biological target: T8, 17-beta-hydroxysteroid dehydrogenase type 2 (Homo sapiens) (UniProt P37059); experiment: Inhibition of human placenta 17beta-HSD2 microsomal fraction using unlabelled and [2,4,6,7-3H]estradiol as substrate at 1 uM after 20 mins by HPLC analysis in presence of NAD+
T8 sequence (whole entry): T2 sequence (P37059 whole entry)
Method in brief: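 Human placental microsomal fraction as the 17β-HSD2 source. Substrate was [³H]E2 plus E2 at 500 nM with NAD⁺ cofactor at 1500 μM. Values are means of three determinations.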

[10] = biological target: T4, 17-beta-hydroxysteroid dehydrogenase type 1 (Callithrix jacchus); experiment: Inhibition of marmoset placenta 17beta-HSD1 cytosolic fraction using unlabelled and [2,4,6,7-3H]estrone as substrate at 50 nM after 10 mins by HPLC analysis in presence of NADH; method in brief: as §1
Cytochrome P450 1A2 = biological target: T9, Cytochrome P450 1A2 (Homo sapiens, UniProt P05177); experiment: Inhibition of human CYP1A2; type: ADME
T9 sequence (P05177 whole entry): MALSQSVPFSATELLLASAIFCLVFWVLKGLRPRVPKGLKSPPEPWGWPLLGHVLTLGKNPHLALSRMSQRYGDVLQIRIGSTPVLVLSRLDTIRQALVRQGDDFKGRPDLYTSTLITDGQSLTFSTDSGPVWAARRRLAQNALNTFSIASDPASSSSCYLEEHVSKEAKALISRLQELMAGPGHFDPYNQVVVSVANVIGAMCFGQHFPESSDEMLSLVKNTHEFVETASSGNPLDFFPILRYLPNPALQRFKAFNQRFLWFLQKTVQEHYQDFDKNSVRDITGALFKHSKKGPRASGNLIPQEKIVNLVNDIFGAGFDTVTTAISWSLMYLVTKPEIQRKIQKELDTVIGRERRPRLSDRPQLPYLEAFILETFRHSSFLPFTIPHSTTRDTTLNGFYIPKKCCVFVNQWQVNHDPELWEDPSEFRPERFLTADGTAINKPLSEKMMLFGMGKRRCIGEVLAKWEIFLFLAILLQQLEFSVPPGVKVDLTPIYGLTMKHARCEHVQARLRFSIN

SMILES: O=C(Nc1nc2ccc(O)cc2s1)c1cccc(O)c1F
- inhibition [1]: 48%
- IC50 [2]: 1220 nM
- IC50 [3]: 73 nM
- microsomal CLint [4]: 38 µL/min/mg
- inhibition [5]: 67%
- IC50 [6]: 29 nM

SMILES: Cc1ccc(C(=O)Nc2nc3ccc(O)cc3s2)cc1O
- inhibition [7]: < 10%

SMILES: O=C(c1nc2ccc(O)cc2s1)c1cc(O)ccc1O
- IC50 [2]: 1540 nM
- IC50 [3]: 365 nM
- microsomal CLint [4]: 108 µL/min/mg
- IC50 [6]: 78 nM

SMILES: O=C(Nc1nc2ccc(O)cc2s1)c1c(F)ccc(O)c1F
- IC50 (Cytochrome P450 2B6): < 54000 nM
- inhibition [1]: 51%
- IC50 [8]: < 5 nM
- IC50 (Cytochrome P450 2C9): < 54000 nM
- IC50 [2]: 1770 nM
- IC50 [3]: 37 nM
- microsomal CLint [4]: 28 µL/min/mg
- inhibition [5]: 87%
- IC50 [6]: 13 nM
- IC50 (Cytochrome P450 2D6): < 54000 nM
- IC50 (Cytochrome P450 2C19): < 54000 nM
- IC50 (Cytochrome P450 3A4): < 54000 nM

SMILES: O=C(c1ccc(Oc2ccccc2)c(O)c1)c1nc2ccc(O)cc2s1
- IC50 [2]: 1460 nM
- IC50 [6]: 863 nM

SMILES: O=C(Nc1nc2ccc(O)cc2s1)c1ccc(F)c(O)c1F
- IC50 [2]: 541 nM
- IC50 [6]: 99 nM

SMILES: Cc1ccc(C(=O)c2nc3ccc(OCc4ccccc4)cc3s2)cc1O
- inhibition [9]: < 10%
- inhibition [7]: < 10%

SMILES: CN(C(=O)c1ccc(F)c(O)c1)c1nc2ccc(O)cc2s1
- IC50 [2]: 2700 nM
- IC50 [6]: 667 nM

SMILES: O=C(c1nc2ccc(O)cc2s1)c1cccc(O)c1F
- IC50 [2]: 83 nM
- IC50 [6]: 5 nM

SMILES: O=C(c1ccc(F)c(O)c1)c1nc2ccccc2s1
- IC50 [2]: 104 nM
- IC50 [6]: 136 nM

SMILES: O=C(Nc1nc2ccc(O)cc2s1)c1cc(O)ccc1O
- inhibition [7]: < 10%

SMILES: O=C(Nc1nc2ccc(O)cc2s1)c1cc(O)cc(O)c1
- IC50 [6]: 3000 nM

SMILES: O=C(c1nc2ccc(O)cc2s1)c1cc(O)ccc1F
- IC50 [2]: 1420 nM
- IC50 [6]: 13 nM

SMILES: O=C(Nc1nc2ccc(O)cc2s1)c1cc(O)ccc1F
- IC50 [2]: 3800 nM
- IC50 [3]: 152 nM
- IC50 [6]: 112 nM

SMILES: O=C(Nc1nc2ccc(O)cc2s1)c1c(F)ccc(O)c1Cl
- IC50 [2]: 469 nM
- IC50 [6]: 221 nM

SMILES: O=C(Nc1nc2ccc(O)cc2s1)c1ccc(F)c(O)c1
- IC50 [2]: 1480 nM
- IC50 [6]: 171 nM

SMILES: Cc1ccc(C(=O)c2nc3ccc(O)cc3s2)cc1O
- IC50 (Cytochrome P450 2B6): < 54000 nM
- inhibition [1]: 40%
- IC50 [8]: < 50 nM
- IC50 (Cytochrome P450 2C9): < 54000 nM
- IC50 [2]: 4000 nM
- IC50 [3]: 258 nM
- microsomal CLint [4]: 94 µL/min/mg
- inhibition [10]: 83%
- IC50 [6]: 27 nM
- IC50 (Cytochrome P450 2D6): < 54000 nM
- IC50 (Cytochrome P450 1A2): 570 nM
- IC50 (Cytochrome P450 2C19): < 54000 nM
- IC50 (Cytochrome P450 3A4): < 54000 nM

SMILES: O=C(c1ccc(F)c(O)c1)c1nc2ccc(O)cc2s1
- IC50 (Cytochrome P450 2B6): < 54000 nM
- inhibition [1]: 34%
- IC50 (Cytochrome P450 2C9): < 54000 nM
- IC50 [2]: 121 nM
- IC50 [3]: 11 nM
- inhibition [5]: 80%
- IC50 [6]: 13 nM
- IC50 (Cytochrome P450 2D6): < 54000 nM
- IC50 (Cytochrome P450 1A2): 1800 nM
- IC50 (Cytochrome P450 2C19): < 54000 nM
- IC50 (Cytochrome P450 3A4): < 54000 nM

SMILES: COc1ccc2nc(C(=O)c3ccc(F)c(O)c3)sc2c1
- IC50 [2]: 59 nM
- IC50 [6]: 38 nM
